# In ChEMBL document CHEMBL1817601, “6,7-Dihydro-5H-cyclopenta[d]pyrazolo[1,5-a]pyrimidines and their derivatives as novel corticotropin-releasing factor 1 receptor antagonists” (Bioorg Med Chem, 2011):
# Activity calls are given as the source filed them. No cut-off for these calls is given here.
# Assays:
# [1] = target: T1, Corticotropin-releasing factor receptor 1 (Homo sapiens, UniProt P34998); experiment: Displacement of [125I]CRF from human corticotropin-releasing factor receptor 1 expressed in CHO-K1 cells after 2 hrs by gamma counting; assay type: cell-based
# T1 sequence (P34998 whole entry): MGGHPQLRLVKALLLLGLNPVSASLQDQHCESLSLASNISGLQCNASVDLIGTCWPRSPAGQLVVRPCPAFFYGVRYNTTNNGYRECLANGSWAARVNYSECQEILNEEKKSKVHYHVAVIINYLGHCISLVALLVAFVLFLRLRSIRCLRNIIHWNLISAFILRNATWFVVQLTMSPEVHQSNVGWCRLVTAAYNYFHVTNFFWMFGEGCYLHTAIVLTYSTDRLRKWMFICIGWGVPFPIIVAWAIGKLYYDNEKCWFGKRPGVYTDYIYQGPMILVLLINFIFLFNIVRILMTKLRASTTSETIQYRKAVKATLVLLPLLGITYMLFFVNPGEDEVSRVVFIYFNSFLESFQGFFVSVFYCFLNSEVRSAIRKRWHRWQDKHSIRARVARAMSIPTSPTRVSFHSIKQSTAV
# How it was run: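 Crude membranes prepared from CRF1-expressing CHO-K1 cells in 50 mmol/l Tris-HCl with 10 mmol/l MgCl2, 2 mmol/l EDTA and aprotinin. Membranes incubated with 0.5 nmol/l (stock) ¹²⁵I human/rat CRF and compound (1–10,000 nmol/l) for 2 h at room temperature. Reaction ended by centrifugation, pellet washed with PBS/0.01% Triton X-100. IC50 of specific binding taken from concentration–response curves.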
# [2] = target: T1, Corticotropin-releasing factor receptor 1; experiment: Antagonist activity at human corticotropin-releasing factor receptor 1 expressed in CHO-K1 cells assessed as inhibition of CRF-induced cAMP production after 15 mins by enzyme immunoassay; assay type: functional, cell-based
# How it was run: (§1)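 CHO-K1 cells expressing CRF1 seeded at 1 × 10⁴ cells/well and incubated overnight. Cells washed with F-12, then preincubated 10 min at 37 °C in F-12 with 1 mmol/l IBMX. Compound (1–10,000 nmol/l) added with medium containing 10 nmol/l CRF (stock), then 15 min at 37 °C. Cells chilled and cAMP measured by enzyme immunoassay, blank-corrected; IC50 taken from concentration–response curves.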
# [3] = test system: Rattus norvegicus; experiment: Anxiolytic activity in swim stress-loaded Sprague-Dawley rat assessed as increase in time spent in open arms at 10 mg/kg, po after 1 hr by plus-maze test; assay type: functional, organism-based; parameters: dose 10 mg/kg
# How it was run: (§2)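 Male Sprague–Dawley rats (230–280 g) given 0.5% MC vehicle or compound orally 1 h before testing. Rats forced to swim 90 s in 22 °C water, then placed at the maze centre facing a closed arm. Behaviour video-tracked for 5 min; time in open arms and open-arm entries scored. 16 rats per group, mean ± S.E.; Dunnett test against vehicle.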
# [4] = Tmax in rat at 3 mg/kg, po; assay type: ADME, organism-based; parameters: dose 3 mg/kg, route oral; details: in vivo
# How it was run: (§3)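 Fasted male rats (n = 4) given 3 mg/kg orally in saline with 0.5% MC (w/v). Jugular vein blood (heparinized syringe) taken at 1, 2, 4, 6, 8, 24, 48, 72 h. Plasma obtained by centrifugation and stored at −70 °C. AUC, Cmax, Tmax and T1/2 derived from the plasma concentration time course.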
# [5] = Half life in rat at 0.3 mg/kg, iv; assay type: ADME, organism-based; parameters: dose 0.3 mg/kg, route intravenous; details: in vivo
# How it was run: (§4)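 Fasted male rats (n = 4) dosed intravenously at 0.3 mg/kg. Samples ice-chilled and centrifuged to plasma, then stored at −70 °C. AUC, T1/2, Vss and CL taken from the plasma concentration time course.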
# [6] = Volume of distribution at steady state in rat at 0.3 mg/kg, iv; assay type: ADME, organism-based; parameters: dose 0.3 mg/kg, route intravenous; details: in vivo, read-out: Vdss; how it was run: as §4
# [7] = Ratio of drug level in brain to plasma in rat at 3 mg/kg, po after 1 hr; assay type: ADME, organism-based; parameters: dose 3 mg/kg, route oral; details: read-out: BPR
# [8] = Cmax in rat at 3 mg/kg, po; assay type: ADME, organism-based; parameters: dose 3 mg/kg, route oral; details: in vivo; how it was run: as §3
# [9] = test system: Rattus norvegicus; experiment: Anxiolytic activity in swim stress-loaded Sprague-Dawley rat assessed as increase in time spent in open arms at 3 mg/kg, po after 1 hr by plus-maze test; assay type: functional, organism-based; parameters: dose 3 mg/kg; how it was run: as §2
# [10] = AUC (infinity) in rat at 3 mg/kg, po; assay type: ADME, organism-based; parameters: time infinity, dose 3 mg/kg, route oral; details: plasma; how it was run: as §3
# [11] = target: T2, Corticotropin-releasing factor receptor 1 (Rattus norvegicus, UniProt P35353); experiment: Antagonist activity at rat corticotropin-releasing factor receptor 1 expressed in CHO-K1 cells assessed as inhibition of CRF-induced cAMP production after 15 mins by enzyme immunoassay; assay type: functional, cell-based; how it was run: as §1
# T2 sequence (P35353 whole entry): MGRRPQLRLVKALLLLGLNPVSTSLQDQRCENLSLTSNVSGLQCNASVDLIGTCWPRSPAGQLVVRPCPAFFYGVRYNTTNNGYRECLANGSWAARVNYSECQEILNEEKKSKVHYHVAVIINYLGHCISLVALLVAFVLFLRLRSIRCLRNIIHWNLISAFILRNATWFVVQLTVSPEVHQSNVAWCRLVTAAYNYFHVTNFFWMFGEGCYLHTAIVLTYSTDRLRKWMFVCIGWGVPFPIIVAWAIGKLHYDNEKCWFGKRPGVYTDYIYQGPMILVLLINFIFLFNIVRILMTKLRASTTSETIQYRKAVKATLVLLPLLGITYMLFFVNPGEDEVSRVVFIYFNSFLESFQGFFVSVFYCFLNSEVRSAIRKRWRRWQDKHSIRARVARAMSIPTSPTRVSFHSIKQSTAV
# [12] = target: T2, Corticotropin-releasing factor receptor 1; experiment: Displacement of [125I]CRF from corticotropin-releasing factor receptor 1 in rat brain membranes after 2 hrs by gamma counting; assay type: cell membranes
# [13] = Oral bioavailability in rat at 3 mg/kg; assay type: ADME, organism-based; details: in vivo
# [14] = AUC (infinity) in rat at 0.3 mg/kg, iv; assay type: ADME, organism-based; parameters: time infinity, dose 0.3 mg/kg, route intravenous; details: plasma; how it was run: as §4
# [15] = Total clearance in rat at 0.3 mg/kg, iv; assay type: ADME, organism-based; parameters: dose 0.3 mg/kg, route intravenous; details: in vivo; how it was run: as §4
# [16] = Half life in rat at 3 mg/kg, po; assay type: ADME, organism-based; parameters: dose 3 mg/kg, route oral; details: in vivo; how it was run: as §3
SMILES,IC50 [1],EC50 [2],also measured
CCC(CC)Nc1c2c(nc3c(-c4ccc(OC)cc4C)c(CSC)nn13)CCC2,0.62 µM,,
CCC(CC)Nc1c2c(nc3c(-c4ccc(OC)cc4C)c(C4CCC4)nn13)CCC2,0.49 µM,,
CCc1nn2c(NC(CC)CC)c3c(nc2c1-c1ccc(OC)cc1C)CCC3,0.097 µM,,
CCC(CC)Nc1c2c(nc3c(-c4ccc(OC(F)F)cc4Cl)c(C)nn13)CCC2,0.003 µM,0.2 µM,
CCC(CC)Nc1c2c(nc3c(-c4ccc(OC)cc4C)c(C)nn13)CCO2,0.031 µM,0.64 µM,
CCC(CC)Nc1c2c(nc3c(-c4ccc(OC)cc4C)cnn13)CCC2,0.24 µM,,
CCC(CC)Nc1c2c(nc3c(-c4ccc(OC)cc4Cl)c(C)nn13)COC2,0.022 µM,0.066 µM,
CCC(CC)Nc1c2c(nc3c(-c4ccc(OC)cc4Cl)c(C)nn13)CCO2,0.007 µM,0.004 µM,
CCC(CC)Nc1c2c(nc3c(-c4ccc(OC)cc4Cl)c(C)nn13)CCC2 [ONO-2333MS],0.004 µM,0.04 µM,Activity [3]: Active; Tmax [4]: 1 h; half-life [5]: 4.7 h; Vd [6]: 1.78 L/kg; Kp at 1 h [7]: 0.4; Cmax [8]: 87.1 ng/mL; Activity [9]: Active; AUC(0-inf) [10]: 608 ng·h/mL; EC50 [11]: 0.04 µM; IC50 [12]: 0.007 µM; bioavailability [13]: 22%; AUC(0-inf) [14]: 278 ng·h/mL; clearance [15]: 18 mL/min/kg; half-life [16]: 7.8 h
CCC(CC)Nc1c2c(nc3c(-c4ccc(OC)cc4SC)c(C)nn13)CCC2,0.049 µM,,
CCC(CC)Nc1c2c(nc3c(-c4ccc(OC(F)(F)F)cc4Cl)c(C)nn13)CCC2,0.015 µM,,
CCC(CC)Nc1c2c(nc3c(-c4ccc(Cl)cc4Cl)c(C)nn13)CCC2,0.037 µM,0.2 µM,
CCOc1ccc(-c2c(C)nn3c(NC(CC)CC)c4c(nc23)CCC4)c(Cl)c1,0.071 µM,,
CCC(CC)Nc1c2c(nc3c(-c4c(C)cc(OC)cc4C)c(C)nn13)CCC2,0.009 µM,0.08 µM,
CCC(CC)Nc1c2c(nc3c(-c4cc(C)c(OC)cc4C)c(C)nn13)CCC2,0.022 µM,0.047 µM,
CCC(CC)Nc1c2c(nc3c(-c4ccc(OC)c(OC)c4)c(C)nn13)CCC2,0.6 µM,,
CCC(CC)Nc1c2c(nc3c(-c4ccc(OC)cc4Cl)c(C)nn13)OCC2,0.084 µM,0.008 µM,
CCC(CC)Nc1c2c(nc3c(-c4cc(C)ccc4C)c(C)nn13)CCC2,0.82 µM,,
CCC(CC)Nc1c2c(nc3c(-c4ccc(OC)cc4C)c(C(F)(F)F)nn13)CCC2,0.059 µM,,
CCC(CC)Nc1c(C)c(C)nc2c(-c3ccc(OC)cc3Cl)c(C)nn12,0.049 µM,0.1 µM,
CCC(CC)Nc1c2c(nc3c(-c4ccc(OC)cc4C)c(C)nn13)COC2,0.035 µM,0.075 µM,
CCC(CC)Nc1c2c(nc3c(-c4ccc(OC)cc4C)c(C)nn13)CCN2,0.17 µM,,
CCC(CC)Nc1c2c(nc3c(-c4ccc(OC)cc4C)c(C)nn13)CSC2,0.037 µM,0.15 µM,
CCC(CC)Nc1cc(C)nc2c(-c3ccc(OC)cc3C)c(C)nn12,,,IC50 [2]: 0.01 µM
CCC(CC)Nc1c2c(nc3c(-c4ccc(OC)cc4C)c(C)nn13)CCS2,0.08 µM,,
CCC(CC)Nc1c2c(nc3c(-c4ccc(C)cc4C)c(C)nn13)CCC2,0.072 µM,0.92 µM,
CCC(CC)Nc1c2c(nc3c(-c4ccc(N(C)C)cc4C)c(C)nn13)CCC2,0.038 µM,,
CCC(CC)Nc1cc(C)nc2c(-c3ccc(OC)cc3Cl)c(C)nn12,0.006 µM,0.031 µM,
CCC(CC)Nc1c2c(nc3c(-c4ccc(OC)cc4C)c(C)nn13)CCC2,0.037 µM,0.17 µM,
CCC(CC)Nc1c2c(nc3c(-c4ccc(F)cc4C)c(C)nn13)CCC2,0.093 µM,,
